A selection: hits, their analogues and other compounds. The true share with any hit is near 2.2%.
CCR6 antagonist: CCR6 receptor antagonists, primary screen, cell-based, CHO-K1, luminescence, beta-arrestin, uHTS; CHO-K1 CCR6 PathHunter beta-arrestin, CCL20-stimulated; C-C chemokine receptor type 6 (Homo sapiens), P51684; hit rate 0.49% among 340,000; inhibition, % at 20 µM;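 active = compounds whose inhibition of the agonist-driven luminescence signal at 20 µM reaches about 50%, limit read from the data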;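 also: cells stimulated with CCL20 at 14 nM final; plate controls were DMSO with CCL20 for no effect and DMSO without agonist for full effect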
APJ antagonist: antagonists of human apelin receptor APJ, primary screen, CHO-K1 cells, beta-arrestin complementation, luminescence | P35414 | inhibition, % at 20 µM | hit rate 0.32% among 330,000 | AID 2521, 2010;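 active = inhibition above about 40% at 20 µM, limit read from the data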;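 also: cells challenged with 10 nM apelin-13 agonist together with compound; plate controls were apelin-13 plus DMSO wells for no effect and DMSO wells lacking apelin-13 for full effect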
Target sequence (P35414 whole entry, looked up): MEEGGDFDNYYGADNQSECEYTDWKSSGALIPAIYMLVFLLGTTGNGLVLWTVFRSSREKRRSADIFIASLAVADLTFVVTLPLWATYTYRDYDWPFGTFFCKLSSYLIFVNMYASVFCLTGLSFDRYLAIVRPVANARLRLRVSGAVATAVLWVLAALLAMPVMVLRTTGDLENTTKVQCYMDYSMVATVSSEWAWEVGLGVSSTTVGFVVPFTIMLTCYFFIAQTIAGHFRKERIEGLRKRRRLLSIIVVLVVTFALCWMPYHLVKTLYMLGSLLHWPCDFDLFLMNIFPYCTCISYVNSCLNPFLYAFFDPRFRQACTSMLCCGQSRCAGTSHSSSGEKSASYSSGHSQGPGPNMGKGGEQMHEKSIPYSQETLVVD
CXCR6 inh: CXCR6 receptor inhibitors, primary screen, cell-based, beta-arrestin, luminescence, CHO-K1 PathHunter, 1536-well; inhibition, % at 20 µM; AID 602244, 2012; hit rate 0.36% among 360,000; in the data active = inhibition above about 34%, passing the limit was not always enough;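 also: antagonist mode with CXCL16 agonist at 10 nM final; 0% = 10 nM CXCL16 with DMSO and 100% = unstimulated wells without agonist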
EBI2 antag: EBI2 receptor antagonists, beta-arrestin recruitment, primary screen, cell-based, luminescence, 7a,25-OHC stimulation, uHTS. G-protein coupled receptor 183 (Homo sapiens), P32249. 7a,25-OHC stimulated. inhibition, % at 5 µM. hit rate 0.81% among 360,000; in the data active = inhibition above about 38%;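 also: enzyme fragment complementation signal reports receptor beta-arrestin coupling in cells; 0% = agonist plus DMSO wells and 100% = wells without agonist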
APJ ag: agonists of human apelin receptor APJ, primary screen, CHO-K1 cells, PathHunter beta-arrestin, luminescence. P35414. 0% DMSO wells, 100% apelin. activation, % at 20 µM. hit rate 0.11% among 330,000. AID 2520, 2010;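 active = activation more than six SD over the plate average, tested at 20 µM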;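 also: 0% = DMSO alone and 100% = apelin-13 at 10 nM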
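Test system – PathHunter CHO-K1 APJ (AGTRL-1) beta-arrestin reporter cells · Input – 1000 cells/well · Compound – single test compound dose, 20 µM final, 1% DMSO · Times – compound stimulation 90 min at 25 °C, detection 60 min · Technique – beta-gal luminescence · Read-out basis – APJ–arrestin association signal · Control set – negative DMSO alone, positive Apelin-13 at 10 nM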
m5-HT2A agonist: mouse Htr2a agonists via beta-arrestin recruitment, primary screen, cell-based, luminescence; hit rate 0.66% among 360,000; 5-hydroxytryptamine receptor 2A (Mus musculus), P35363; activation, % at 7.6 µM; CHO-K1 mHTR2A beta-arrestin complementation; percent of 30 µM serotonin response; AID 624169, 2012;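 active = activation above a run cutoff, the mean activation of all tested compounds plus 3 SD, cut at about 14% in these data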;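 also: 0% = plate median of compound wells and 100% = 30 µM serotonin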
MOR ag counter: OPRM1 agonists via beta-arrestin recruitment, confirmation, counter-screen for mouse HTR2A agonist project, cell-based, luminescence, single concentration; shares compounds with m5-HT2A agonist; U2OS OPRM1 beta-arrestin PathHunter; DMSO 0%, DAMGO 9.3 µM 100%; activation, % at 9.3 µM; hit rate 5.3% among 2,300;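 active = mean activation above the mean of DMSO-only wells plus 3 SD, cut at about 0.5% in these data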
HTR2A ag conf: mouse HTR2A agonists, beta-arrestin recruitment, confirmation, cell-based, luminescence, CHO-K1 PathHunter, triplicate; activation, % at 7.6 µM; shares compounds with m5-HT2A agonist; hit rate 19% among 2,300; DMSO 0%, 30 µM serotonin 100%; AID 624381, 2012;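 active = mean activation across triplicates above the hit threshold derived in the original primary screen, cut at about 15% in these data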
An asterisk follows results filed as active; · = no result given.

SMILES	CCR6 antagonist	APJ antagonist	CXCR6 inh	EBI2 antag	APJ ag	m5-HT2A agonist	MOR ag counter	HTR2A ag conf
CCOC(=O)[C@H]1[C@H]2COc3ccccc3[C@@H]2N2C(=O)c3cc(F)c(F)cc3NC(=O)[C@@]12C	-1	1	7	-9	3	15*	0	2
CN1CCc2cccc3c2[C@H]1Cc1ccc(O)c(O)c1-3	1	-10	-6	-16	-4	44*	0	125*
COc1ccc(N2CCN(C(=O)COC(=O)c3ccco3)CC2)cc1	3	8	-2	-2	-4	15*	0	-1
O=C(CSc1nnc(Cc2cc(=O)[nH]c(=O)[nH]2)n1-c1ccccc1)N1CCCc2ccccc21	2	-5	2	-5	4	16*	-1	-2
Cc1cc(-c2ccc3ccccc3c2)n2ncnc2n1	5	-7	4	-3	-2	21*	0	1
CCOC(=O)C1=CCC(c2ccccc2Cl)N(S(=O)(=O)c2ccc(C)cc2)C1 (stereo not given)	·	·	3	7	·	-3	·	·
COCCNC(=O)C1CCCN(Cc2ccccc2F)CC1 (stereo not given)	·	·	-3	-6	·	2	·	·
COc1ccc(C(=O)CC(=O)C(=O)NCCc2cccc(C)c2)cc1	21	8	19	2	-1	17*	0	-3
COCCCNC(=O)CN1C(=O)CSc2ncccc21	7	-3	-6	0	-6	18*	-1	-4
O=C(CCl)c1ccc2c(c1)CCN2C(=O)C1CC1	·	27	·	·	0	·	·	·
O=C1/C(=C/c2cccc(O)c2)SC(=S)N1CC1CCCO1 (stereo not given)	7	8	6	-7	-4	2	·	·
COc1ccc(CN2CCN(C(=O)c3ccco3)CC2)cc1	-23	6	2	6	0	25*	-1	103*
O=C1CC(C(=O)Nc2ccccc2)C2(CCCCC2)O1 (stereo not given)	-10	6	-1	-6	-2	-1	·	·
C=C(C)COc1ccc(-c2nc(N)nc(C)c2Oc2ccccc2OC)c(O)c1	-9	10	6	12	-3	-5	·	·
Cc1ccc2nc(NC(=O)CSCC(=O)Nc3cc(C)on3)sc2c1	6	-64	0	-5	-5	19*	-1	-1
Cc1nc(NCCc2ccc(S(N)(=O)=O)cc2)c2c(C)c(C)sc2n1	17	8	-15	-6	7	16*	-1	-3
CC(C)(C)OC(=O)NCCCCCNC(=O)c1ncn2c1c(=O)[nH]c1ccccc12	·	·	-3	-8	·	-4	·	·
COC(=O)c1c(C)[nH]c(C(=O)COC(=O)CCc2ccc(OC)c(OC)c2)c1C	·	·	-9	1	·	1	·	·
Cc1ccc(S(=O)(=O)C[C@@H]2OC[C@H](C(C)C)N2S(=O)(=O)c2ccc(C)cc2)cc1	·	·	·	4	·	3	·	·
COc1ccc(-c2cc3nc(C)cc(N4CCN(C(=O)c5cccnc5)CC4)n3n2)cc1	·	·	1	8	·	2	·	·
NC(=O)CC(NC(=O)c1ccccc1)c1ccc(NC2CCCCCCC2)c([N+](=O)[O-])c1 (stereo not given)	22	16	18	5	-3	19*	0	-2
O=C1C=C(c2ccc(O)cc2)C[C@@H](c2ccc(Cl)cc2)C1	21	-6	-10	15	-3	8	·	·
CC1(C(=O)NCc2ccccc2)CSCC(=O)N1Cc1cccc(C(F)(F)F)c1 (stereo not given)	·	·	·	2	·	-4	·	·
COc1ccc(CC(=O)N[C@@H]2c3cc(OC)c(OC)cc3C[C@H]2O)cc1	16	·	-6	-5	·	18*	-1	-3
C[C@H](CO)N1C[C@H](C)[C@H](CN(C)Cc2cccc(O)c2)OCc2ccccc2-c2c(n(C)c3ccccc23)C1=O	·	·	9	-7	·	23*	0	32*
SMILES	CCR6 antagonist	APJ antagonist	CXCR6 inh	EBI2 antag	APJ ag	m5-HT2A agonist	MOR ag counter	HTR2A ag conf
Cc1cc(NC(=O)COc2cccc([N+](=O)[O-])c2)no1	15	14	6	5	-4	18*	0	-1
CCN(CC)S(=O)(=O)c1cccc(NC(=O)CN2C(=O)c3ccc([N+](=O)[O-])cc3C2=O)c1	17	-5	-7	-6	0	18*	0	-1
CNC(=O)COC(=O)/C=C/c1cn(-c2ccccc2)nc1-c1ccc2c(c1)OCCO2	1	5	1	2	1	-1	·	·
COc1ccc(Cl)cc1Cn1c(C)c(C(=O)NCc2cccc([N+](=O)[O-])c2)sc1=O	·	·	6	8	·	-2	·	·
OCC1OC(n2ccc3c(NO)ncnc32)C(O)C1O (stereo not given)	-6	·	-5	-6	·	18*	0	13
COCCN(Cc1ccc(C)cc1)C(=O)[C@H]1O[C@@H](n2cnc3c(N)ncnc32)[C@H](O)[C@@H]1O	·	·	-3	-9	·	1	·	·
N#CC(c1ccc(F)cc1)c1ccc(C(=O)c2ccc(F)cc2)cc1 (stereo not given)	32	13	-11	20	-4	14*	0	-6
O=C(NCCc1ccccc1)c1cccs1	4	-3	3	2	-5	-7	·	·
COc1cccc2ccc(CC(O)(c3ccccc3)c3ccccc3)nc12	·	·	7	14	·	-2	·	·
COC(=O)/C(=C/N(C)C)C(=O)N1CCN(c2ccc(Cl)c(Cl)c2)CC1	10	20	-2	-3	-1	18*	0	0
O=C(c1ccco1)N1CCN(Cc2ccc(F)cc2)CC1	-1	-13	4	-8	-2	20*	0	74*
CC(C)CC(=O)N1CCN(S(=O)(=O)c2ccccc2)CC1	2	5	5	-5	-3	0	·	·
COc1ccccc1-n1c(=O)c2c3c(sc2n2c(SC(C)C)nnc12)CCC3	-6	13	-11	4	-4	16*	-1	4
CCCc1cnc(N2CCN(C(=S)NC)CC2)nc1	-15	-11	-1	2	3	17*	-1	1
